{"source": "ChEMBL document CHEMBL1143123", "about": "“Novel analogs of D-e-MAPP and B13. Part 2: signature effects on bioactive sphingolipids” (2008)", "key": {"MCF7 [1]": {"system": "MCF7", "assay": "Inhibition of endogenous sphingosine level in human MCF7 cells at 10 uM after 2.5 hrs", "format": "functional, cell-based", "outline": "(§1)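 MCF7 cells grown in RPMI 1640 with 10% FCS at 37 °C in 5% CO2. Seeded near 50% density and treated 24 h later with compound in ethanol (0.1% final); controls got ethanol alone. Cells washed in cold PBS and extracted. Cer species, Sph and S1P measured by HPLC-MS/MS (C8 column, positive-ion MRM) against internal standards and calibration curves. Results given as pmol/nmol phospholipid phosphate, relative to ethanol controls.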"}, "MCF7 [2]": {"system": "MCF7", "assay": "Decrease in endogenous C24-ceramide level in human MCF7 cells at 10 uM after 24 hrs", "format": "functional", "outline": "(§2)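 MCF7 cells grown in RPMI 1640 with 10% FCS at 37 °C, 5% CO2. Seeded at ~50% density (1×10^6 cells), treated 24 h later with compounds in ethanol (0.1% final); controls got ethanol only. Cells washed in cold PBS and lipids extracted. Cer species and Sph quantified by HPLC-MS/MS (MRM, positive ion) against internal standards and calibration curves. Values given as pmol/nmol phospholipid and compared with ethanol controls.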"}, "MCF7 [3]": {"system": "MCF7", "assay": "Decrease in endogenous C24:1-ceramide level in human MCF7 cells at 10 uM after 24 hrs", "format": "functional", "outline": "as §2"}, "MCF7 [4]": {"system": "MCF7", "assay": "Increase in endogenous C16-ceramide level in human MCF7 cells at 10 uM after 24 hrs", "format": "functional, cell-based", "outline": "as §2"}, "MCF7 [5]": {"system": "MCF7", "assay": "Increase in endogenous C14-ceramide level in human MCF7 cells at 10 uM upto 24 hrs", "format": "functional, cell-based", "outline": "as §2"}, "MCF7 [6]": {"system": "MCF7", "assay": "Decrease in endogenous sphingosine level in human MCF7 cells at 10 uM upto 24 hrs", "format": "functional, cell-based", "outline": "as §2"}, "MCF7 [7]": {"system": "MCF7", "assay": "Inhibition of acid ceramidase in human MCF7 cells assessed as enzyme degradation at 10 uM after 5 hrs", "format": "cell-based"}, "MCF7 [8]": {"system": "MCF7", "assay": "Increase in endogenous C14-ceramide level in human MCF7 cells at 10 uM after 24 hrs", "format": "functional", "outline": "as §2"}, "MCF7 [9]": {"system": "MCF7", "assay": "Decrease in endogenous sphingosine level in human MCF7 cells at 1 uM after 24 hrs", "format": "functional", "outline": "as §2"}, "MCF7 [10]": {"system": "MCF7", "assay": "Decrease in endogenous C16-ceramide level in human MCF7 cells upto 5 uM after 24 hrs", "format": "functional, cell-based", "outline": "as §2"}, "MCF7 [11]": {"system": "MCF7", "assay": "Decrease in endogenous C24-ceramide level in human MCF7 cells upto 5 uM after 24 hrs", "format": "functional, cell-based", "outline": "as §2"}, "MCF7 [12]": {"system": "MCF7", "assay": "Decrease in endogenous sphingosine level in human MCF7 cells upto 5 uM after 24 hrs", "format": "functional, cell-based", "outline": "as §2"}, "MCF7 [13]": {"system": "MCF7", "assay": "Increase in endogenous C24:1-ceramide level in human MCF7 cells upto 5 uM after 24 hrs", "format": "functional, cell-based", "outline": "as §1"}, "MCF7 [14]": {"system": "MCF7", "assay": "Decrease in endogenous sphingosine level in human MCF7 cells upto 50 uM after 24 hrs", "format": "functional, cell-based", "outline": "as §2"}, "MCF7 [15]": {"system": "MCF7", "assay": "Decrease in endogenous C16-ceramide level in human MCF7 cells at 10 uM after 24 hrs", "format": "functional", "set-up": "scale not given: the % may be the effect or the level left", "outline": "as §2"}, "MCF7 [16]": {"system": "MCF7", "assay": "Increase in endogenous ceramide level in human MCF7 cells at >25 uM after 24 hrs", "format": "functional, cell-based", "outline": "as §1"}, "MCF7 [17]": {"system": "MCF7", "assay": "Decrease in endogenous sphingosine level in human MCF7 cells at >2.5 uM after 24 hrs", "format": "functional, cell-based", "outline": "as §2"}, "MCF7 [18]": {"system": "MCF7", "assay": "Decrease in endogenous C24:1-ceramide level in human MCF7 cells at 10 uM", "set-up": "scale not given: the % may be the effect or the level left"}, "MCF7 [19]": {"system": "MCF7", "assay": "Increase in endogenous ceramide level in human MCF7 cells at 10 to 50 uM after 24 hrs", "format": "functional, cell-based", "outline": "as §1"}, "MCF7 [20]": {"system": "MCF7", "assay": "Decrease in endogenous sphingosine level in human MCF7 cells at 10-50 uM after 24 hrs", "format": "functional, cell-based", "outline": "as §2"}, "MCF7 [21]": {"system": "MCF7", "assay": "Increase in endogenous C14-ceramide level in human MCF7 cells at 1 uM after 24 hrs", "format": "functional, cell-based", "outline": "as §2"}, "MCF7 [22]": {"system": "MCF7", "assay": "Increase in endogenous C16-ceramide level in human MCF7 cells at 1 uM after 24 hrs", "format": "functional, cell-based", "outline": "as §2"}, "MCF7 [23]": {"system": "MCF7", "assay": "Increase in endogenous C18-ceramide level in human MCF7 cells at 1 uM after 24 hrs", "format": "functional, cell-based", "outline": "as §2"}, "MCF7 [24]": {"system": "MCF7", "assay": "Increase in endogenous C16-ceramide level in human MCF7 cells at 10 uM after 2.5 hrs", "format": "functional", "outline": "as §2"}, "MCF7 [25]": {"system": "MCF7", "assay": "Increase in endogenous C18-ceramide level in human MCF7 cells at 10 uM after 2.5 hrs", "format": "functional", "outline": "as §2"}, "MCF7 [26]": {"system": "MCF7", "assay": "Decrease in endogenous sphingosine level in human MCF7 cells at 10 uM within 5 mins", "format": "functional", "set-up": "scale not given: the % may be the effect or the level left", "outline": "as §2"}, "MCF7 [27]": {"system": "MCF7", "assay": "Increase in endogenous C18-ceramide level in human MCF7 cells at 10 uM after 5 mins", "format": "functional, cell-based", "outline": "as §2"}, "MCF7 [28]": {"system": "MCF7", "assay": "Increase in endogenous C14-ceramide level in human MCF7 cells at 10 uM after 5 mins", "format": "functional, cell-based", "outline": "as §2"}, "MCF7 [29]": {"system": "MCF7", "assay": "Increase in endogenous C16-ceramide level in human MCF7 cells at 10 uM after 5 mins", "format": "functional, cell-based", "outline": "as §2"}, "MCF7 [30]": {"system": "MCF7", "assay": "Increase in endogenous C24-ceramide level in human MCF7 cells at 10 uM after 5 mins", "format": "functional, cell-based", "outline": "as §2"}, "MCF7 [31]": {"system": "MCF7", "assay": "Increase in endogenous C24:1-ceramide level in human MCF7 cells at 10 uM after 5 mins", "format": "functional, cell-based", "outline": "as §1"}, "MCF7 [32]": {"system": "MCF7", "assay": "Increase in endogenous ceramide level in human MCF7 cells at 1 uM after 24 hrs", "format": "functional", "outline": "as §1"}, "MCF7 [33]": {"system": "MCF7", "assay": "Increase in endogenous C14-ceramide level in human MCF7 cells at 10 uM after 2.5 hrs", "format": "functional", "outline": "as §2"}}, "note": "The source made the active and inactive calls. The calls are words filed in the database; no cut-off is given here.", "data": [{"smiles": "CCCCCCCCCCCCCCN[C@H](C)[C@H](O)c1ccccc1", "values": [{"measurement": "Activity", "setting": "MCF7 [1]", "value": "Active"}]}, {"smiles": "CCCCCCCCCCCCCCN[C@H](CO)[C@H](O)c1ccc([N+](=O)[O-])cc1.Cl", "values": [{"measurement": "Activity", "setting": "MCF7 [2]", "value": "Active"}, {"measurement": "Activity", "setting": "MCF7 [3]", "value": "Active"}, {"measurement": "Activity", "setting": "MCF7 [4]", "value": "Active"}, {"measurement": "Activity", "setting": "MCF7 [5]", "value": "Active"}, {"measurement": "Activity", "setting": "MCF7 [6]", "value": "Active"}, {"measurement": "Activity", "setting": "MCF7 [7]", "value": "Active"}, {"measurement": "Activity", "setting": "MCF7 [8]", "value": 850, "unit": "%"}, {"measurement": "Activity", "setting": "MCF7 [9]", "value": "Active"}]}, {"smiles": "CCCCCCCCCCCCCC(=O)N[C@H](C)[C@@H](O)c1ccccc1", "values": [{"measurement": "Activity", "setting": "MCF7 [10]", "value": "Active"}, {"measurement": "Activity", "setting": "MCF7 [11]", "value": "Active"}, {"measurement": "Activity", "setting": "MCF7 [12]", "value": "Active"}, {"measurement": "Activity", "setting": "MCF7 [13]", "value": "Active"}, {"measurement": "Activity", "setting": "MCF7 [14]", "value": "Active"}, {"measurement": "Activity", "setting": "MCF7 [15]", "value": 30, "unit": "%"}, {"measurement": "Activity", "setting": "MCF7 [2]", "value": 30, "unit": "%"}, {"measurement": "Activity", "setting": "MCF7 [16]", "value": "Active"}, {"measurement": "Activity", "setting": "MCF7 [17]", "value": "Active"}, {"measurement": "Activity", "setting": "MCF7 [18]", "value": 30, "unit": "%"}]}, {"smiles": "CCCCCCCCCCCCCC(=O)N[C@@H](C)[C@@H](O)c1ccccc1", "values": [{"measurement": "Activity", "setting": "MCF7 [19]", "value": "inactive"}, {"measurement": "Activity", "setting": "MCF7 [20]", "value": "inactive"}]}, {"smiles": "CCCCCCCCCCCCCCN[C@H](C)[C@@H](O)c1ccccc1.Cl", "values": [{"measurement": "Activity", "setting": "MCF7 [21]", "value": "Active"}, {"measurement": "Activity", "setting": "MCF7 [22]", "value": "Active"}, {"measurement": "Activity", "setting": "MCF7 [23]", "value": "Active"}, {"measurement": "Activity", "setting": "MCF7 [24]", "value": 330, "unit": "%"}, {"measurement": "Activity", "setting": "MCF7 [25]", "value": 260, "unit": "%"}, {"measurement": "Activity", "setting": "MCF7 [1]", "value": "Active"}, {"measurement": "Activity", "setting": "MCF7 [26]", "value": 25, "unit": "%"}, {"measurement": "Activity", "setting": "MCF7 [7]", "value": "Active"}, {"measurement": "Activity", "setting": "MCF7 [27]", "value": "Active"}, {"measurement": "Activity", "setting": "MCF7 [28]", "value": "Active"}, {"measurement": "Activity", "setting": "MCF7 [29]", "value": "Active"}, {"measurement": "Activity", "setting": "MCF7 [30]", "value": "inactive"}, {"measurement": "Activity", "setting": "MCF7 [31]", "value": "inactive"}, {"measurement": "Activity", "setting": "MCF7 [32]", "value": 180, "unit": "%"}, {"measurement": "Activity", "setting": "MCF7 [9]", "value": 80, "unit": "%"}, {"measurement": "Activity", "setting": "MCF7 [33]", "value": 430, "unit": "%"}]}]}
